This is an account of results in ChEMBL document CHEMBL4402517, “Rational modification of Mannich base-type derivatives as novel antichagasic compounds: Synthesis, in vitro and in vivo evaluation” (Bioorg Med Chem, 2019).

Activity calls are given as the source filed them. The rule behind the calls is not given here.

Series [1] is described as follows: Toxicity in BALB/c mouse infected with Trypanosoma cruzi MHOM/Pe/2011/Arequipa;DTU 5 bloodstream trypomastigote assessed as increase in serum alanine aminotransferase level in chronic phase at 20 mg/kg/day, po administered for 5 consecutive days starting from day 70 post infection and measured at day 76 post infection relative to control. In kind it is organism-based. To be noted: in vivo. In outline: (§1)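 Female BALB/c mice (10–12 weeks, 14–20 g; groups of three) were infected i.p. with 5 × 10^5 Arequipa bloodstream trypomastigotes. Dosing was oral at 20 mg/kg/day for 5 days, from day 8 pi (acute) or day 70 pi (chronic), as a 2 mg/ml suspension in 5% DMSO/0.5% HPMC; controls received vehicle. Cyclophosphamide 200 mg/kg i.p. was given at day 80 pi. Serum was collected 2 days post-treatment and at necropsy by cardiac puncture and compared with infected untreated controls.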

In series [2] the test system is Trypanosoma cruzi. As to the kind of experiment: Antitrypanosomal activity against Trypanosoma cruzi TINF/CH/1956/Tulahuen;DTU 6 epimastigotes measured after 72 hrs by Neubauer hemocytometer. In kind it is functional, organism-based. The note with it: TINF/CH/1956/Tulahuen;DTU 6, 72 h.
Series [3] concerns Trypanosoma cruzi. As to the kind of experiment: Antitrypanosomal activity against Trypanosoma cruzi MHOM/Pe/2011/Arequipa;DTU 5 bloodstream trypomastigotes infected in BALB/c mouse assessed as reduction in serum Ig-G level in chronic phase at 20 mg/kg/day, po administered for 5 consecutive days starting from day 70 post infection measured at day 76 post infection by ELISA. In kind it is functional, organism-based. In outline: (§2)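 Sera came from infected BALB/c mice (three per group) dosed orally at 20 mg/kg/day for 5 days. Sampling points: 2 days after treatment, the day before immunosuppression (acute only) and necropsy day. Anti-T. cruzi IgG was measured by indirect ELISA using parasite Fe-SOD as antigen, read as OD at 492 nm.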

The nature of series [4]: Selectivity index, ratio of IC50 for African green monkey Vero cells to IC50 for Trypanosoma cruzi MHOM/Pe/2011/Arequipa;DTU 5. It counts as toxicity. To be noted: read-out: Selectivity Index. In outline: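 SI = Vero IC50 / epimastigote IC50. Vero cells were grown in RPMI-1640 with 10% FBS, seeded at 0.8 × 10^4 cells/well, exposed to 10.0–200.0 µM for 72 h, then given MTT for 4 h. Epimastigotes were grown in MTL with 10% FBS at 28 °C, 5 × 10^5/mL, exposed to 6.3–50 µM for 48 h, then resazurin for 24 h (570/600 nm). IC50s came from nonlinear regression.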

Series [5] deals with Trypanosoma cruzi. As to the kind of experiment: Antitrypanosomal activity against Trypanosoma cruzi MHOM/Pe/2011/Arequipa;DTU 5 bloodstream trypomastigote infected in BALB/c mouse assessed as parasite-free bone marrow in chronic phase at 20 mg/kg/day, po administered for 5 consecutive days starting from day 70 post infection followed by cyclophosphamide induced immunosuppression on day 80 post infection measured after day 100 post infection by PCR method relative to control. In kind it is functional. In outline:
(§3)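 Female BALB/c mice (10–12 weeks, three per group) were infected i.p. with 5 × 10^5 Arequipa bloodstream trypomastigotes. Dosing was oral, 20 mg/kg/day for 5 days, as a suspension in 5% DMSO/0.5% HPMC. Cyclophosphamide 200 mg/kg i.p. was given at day 80 pi. At necropsy (day 100) tissues were tested by PCR on the splice leader region (primers TC/TC1, 300 bp). Scored as x/3 mice positive.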

Series [6] deals with Trypanosoma cruzi. The series is described as follows: Antitrypanosomal activity against Trypanosoma cruzi MHOM/Pe/2011/Arequipa;DTU 5 epimastigote assessed as effect on acetate excretion at IC50 after 72 hrs by H NMR method relative to control. It counts as functional, organism-based. The method in brief: (§4)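 Cells were spun at 800 × g for 10 min and culture supernatants analysed by 1H NMR. Catabolite peaks were expressed as % variation versus untreated parasites.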

Series [7] can be described thus: Selectivity index, ratio of IC50 for African green monkey Vero cells to IC50 for Trypanosoma cruzi TINF/CH/1956/Tulahuen;DTU 6 trypomastigote forms. It counts as toxicity. The note with it: read-out: Selectivity Index. In outline: (§5)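 Bloodstream trypomastigotes were taken from BALB/c mice by cardiac puncture and diluted in RPMI with 10% FBS at 2 × 10^6/mL. They were incubated with 3.1–50.0 µM for 24 h at 37 °C in 5% CO2 and counted in a Neubauer chamber. Triplicate, at least three experiments; nonlinear regression.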

Series [8] concerns Trypanosoma cruzi. The series is described as follows: Antitrypanosomal activity against Trypanosoma cruzi MHOM/Pe/2011/Arequipa;DTU 5 epimastigote assessed as effect on ethanol excretion at IC50 after 72 hrs by H NMR method relative to control. In kind it is functional, organism-based. The method in brief:
as §4

Series [9] relates to Trypanosoma cruzi. As to the kind of experiment: Trypanocidal activity against Trypanosoma cruzi TINF/CH/1956/Tulahuen;DTU 6 trypomastigote forms infected in BALB/c albino mouse measured after 24 hrs by Neubauer chamber method. The note with it: TINF/CH/1956/Tulahuen;DTU 6, 24 h.
A short description of series [10]: Selectivity index, ratio of IC50 for African green monkey Vero cells to IC50 for Trypanosoma cruzi IRHOD/CO/2008/SN3;DTU 1 trypomastigote forms. In kind it is toxicity. The note with it: read-out: Selectivity Index. The method in brief:
as §5

Series [11] relates to Trypanosoma cruzi. The series is described as follows: Trypanocidal activity against Trypanosoma cruzi trypomastigote form infected in African green monkey Vero cells measured after 48 hrs by resazurin dye based assay. It counts as functional, organism-based.
In series [12] the test system is Trypanosoma cruzi. The series is described as follows: Antitrypanosomal activity against Trypanosoma cruzi IRHOD/CO/2008/SN3;DTU 1 epimastigotes measured after 72 hrs by Neubauer hemocytometer. In kind it is functional, organism-based. The note with it: IRHOD/CO/2008/SN3;DTU 1, 72 h.
The test system of series [13] is Trypanosoma cruzi. The series is described as follows: Antitrypanosomal activity against Trypanosoma cruzi MHOM/Pe/2011/Arequipa;DTU 5 epimastigote assessed as effect on glycerol excretion at IC50 after 72 hrs by H NMR method relative to control. It counts as functional, organism-based. In outline:
as §4

The nature of series [14]: Toxicity in BALB/c mouse infected with Trypanosoma cruzi MHOM/Pe/2011/Arequipa;DTU 5 bloodstream trypomastigote assessed as decrease in serum lactate dehydrogenase level in acute phase at 20 mg/kg/day,po administered for 5 consecutive days starting from day 8 post infection and measured at day 14 post infection by biochemical analysis relative to control. It counts as organism-based. Details: scale not given: the % may be the effect or the level left. The note with it: in vivo. In outline: as §1

A short description of series [15]: Toxicity in BALB/c mouse infected with Trypanosoma cruzi MHOM/Pe/2011/Arequipa;DTU 5 bloodstream trypomastigote assessed as decrease in serum creatine kinase muscle to brain ratio level in chronic phase at 20 mg/kg/day, po administered for 5 consecutive days starting from day 70 post infection measured on day 100 post infection relative to control. To be noted: in vivo. Details: scale not given: the % may be the effect or the level left. It counts as organism-based. The method in brief:
as §1

For series [16], the system named is Trypanosoma cruzi. As to the kind of experiment: Antitrypanosomal activity against Trypanosoma cruzi MHOM/Pe/2011/Arequipa;DTU 5 bloodstream trypomastigote infected in BALB/c mouse assessed as parasite-free muscle in acute phase at 20 mg/kg/day, po administered for 5 consecutive days starting from day 8 post infection followed by cyclophosphamide induced immunosuppression on day 80 post infection measured after day 100 post infection by PCR method relative to control. It counts as functional. In outline: as §3

For series [17], the system named is Trypanosoma cruzi. The series is described as follows: Antitrypanosomal activity against Trypanosoma cruzi MHOM/Pe/2011/Arequipa;DTU 5 bloodstream trypomastigote infected in BALB/c mouse assessed as parasite-free brain in acute phase at 20 mg/kg/day, po administered for 5 consecutive days starting from day 8 post infection followed by cyclophosphamide induced immunosuppression on day 80 post infection measured after day 100 post infection by PCR method relative to control. In kind it is functional. In outline: as §3

The test system of series [18] is Trypanosoma cruzi. As to the kind of experiment: Antitrypanosomal activity against Trypanosoma cruzi MHOM/Pe/2011/Arequipa;DTU 5 bloodstream trypomastigotes infected in BALB/c mouse assessed as reduction in serum Ig-G level in acute phase at 20 mg/kg/day, po administered for 5 consecutive days starting from day 8 post infection and measured at day 14 post infection by ELISA. It counts as functional, organism-based. The method in brief:
as §2

As for `O=C(CCN1CCN(c2ccc(C(F)(F)F)cc2)CC1)c1ccc(O)cc1`, the Activity in series [1] is on record as greater than 40%; in the series on Trypanosoma cruzi [5], 50%; in series [14], “<= 20%”; in [15] it was “<= 30%”; in the series with Trypanosoma cruzi [16], 13%; with Trypanosoma cruzi [17], 13%. Moreover, the IC50 with Trypanosoma cruzi [2] was determined as 14.8 µM; in the series on Trypanosoma cruzi [9] it was 2.3 µM; with Trypanosoma cruzi [11], 9.4 µM; with Trypanosoma cruzi [12] it was 12.6 µM. Moreover, the outcome in the series on Trypanosoma cruzi [3], in the series with Trypanosoma cruzi [6], in the series on Trypanosoma cruzi [8], in the series with Trypanosoma cruzi [13] and in the series with Trypanosoma cruzi [18] was Active. The selectivity ratio in series [4] stood at 4.7; in [7], 45.7; in series [10], 51.
As to `O=C(CCN1CCN(c2ccc(Cl)cc2)CC1)c1ccc(O)cc1`, the Activity entry was “<= 10%” in [1]; 63% in the series on Trypanosoma cruzi [5]; “<= 20%” in [14]; “<= 20%” in series [15]; 50% in the series with Trypanosoma cruzi [16]; 50% in the series on Trypanosoma cruzi [17]. Also, the IC50 in the series with Trypanosoma cruzi [2] came out at 10.6 µM; with Trypanosoma cruzi [9], 2.1 µM; in the series on Trypanosoma cruzi [11], 6.8 µM; with Trypanosoma cruzi [12] it was 12.1 µM. The outcome in the series with Trypanosoma cruzi [3], in the series on Trypanosoma cruzi [6], in the series with Trypanosoma cruzi [8], in the series with Trypanosoma cruzi [13] and in the series with Trypanosoma cruzi [18] was Active. Moreover, the selectivity ratio was determined as 5.6 in series [4], 49.6 in series [7] and 50.9 in series [10].
Regarding `O=C(Cn1ccnc1[N+](=O)[O-])NCc1ccccc1` [BENZNIDAZOLE], the Activity in series [1] is reported as greater than 40%; in the series on Trypanosoma cruzi [5], 38%; in [14], “<= 10%”; in [15] it was “<= 10%”; in the series with Trypanosoma cruzi [16], 25%; with Trypanosoma cruzi [17] it was 25%. For the same molecule, the IC50 in the series on Trypanosoma cruzi [2] was 25.3 µM; with Trypanosoma cruzi [9], 6.7 µM; with Trypanosoma cruzi [11] it was 4.1 µM; with Trypanosoma cruzi [12], 15.3 µM. The result with Trypanosoma cruzi [3], in the series with Trypanosoma cruzi [6], with Trypanosoma cruzi [8], in the series with Trypanosoma cruzi [13] and with Trypanosoma cruzi [18] was Active. The selectivity ratio in [4] is greater than 7.6; in series [7], greater than 29.9; in series [10], greater than 6.
